We go through 1 compound from ChEMBL document CHEMBL3259808, “Optimization of antitrypanosomatid agents: identification of nonmutagenic drug candidates with in vivo activity” (J Med Chem, 2014).

A word on the IC50: it is the midpoint of a concentration-inhibition curve.

The subject of data set [1] is Salmonella typhimurium. Nature of the data set: Mutagenic activity in Salmonella typhimurium TA100 at 0.003 to 0.2 ug/plate by Ames test. The conditions noted are these: salmonella enterica subsp. enterica serovar typhimurium. In kind it is toxicity, organism-based. An outline of the steps:
(§1)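 Direct plate incubation on minimal glucose agar (Vogel-Bonner E). Compound toxicity to the bacteria was checked first. DMSO solutions were tested at five consecutive 3-fold dilutions, starting from the highest non-toxic dose, in triplicate, without metabolic activation. DMSO served as negative control. Revertants were counted manually; mutagenic = revertants at least double the negative control at two or more consecutive doses.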
(In general: In the Ames test, an excess of revertant colonies over the control signals mutagenicity.)

A short description of data set [2]: Stability of the compound in aqueous solution assessed as compound remaining at 1 mM at pH 9 after 1 hr by TLC analysis. The class given is physicochemical. Conditions: aqueous solution, pH 9; read-out: Stability. An outline of the steps:
(§2)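 DMSO stocks diluted to final 1 mM in KCl·HCl pH 1.0, citrate pH 6.0, Tris·HCl pH 7.4 or borax·HCl pH 9.0 buffer. Incubated 1 h at 37 °C, then ethyl acetate extracts checked by TLC for decomposition products.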

Data set [3] relates to Salmonella typhimurium. Nature of the data set: Mutagenic activity in Salmonella typhimurium TA1537 at 3.09 to 250 ug/plate by Ames test. In kind it is toxicity, organism-based. The conditions noted are these: salmonella enterica subsp. enterica serovar typhimurium. An outline of the steps: as §1
The subject of data set [4] is Trypanosoma cruzi. Nature of the data set: Antitrypanosomal activity against Trypanosoma cruzi Sylvio X-10 amastigotes infected in African green monkey Vero cells assessed as eradication of amastigotes after 5 days by Giemsa staining-based assay. In kind it is functional, organism-based. Conditions: Sylvio X-10, Vero, 120 h. An outline of the steps: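 VERO cells in RPMI 1640 with 10% hiFCS were allowed to adhere for 24 h at 37 °C in 5% CO₂, then infected with tissue-derived trypomastigotes at 10:1. Free parasites were washed off after 24 h, and cultures were treated at five compound doses (text gives 72 h / 5 days). Cultures were methanol-fixed and Giemsa-stained, and infected cells were counted among 300. Quadruplicates were run in three independent experiments. IC50/IC90 were obtained by sigmoidal regression.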

Data set [5] is described as follows: Stability of the compound in aqueous solution assessed as compound remaining at 1 mM at pH 7.4 after 1 hr by TLC analysis. In kind it is physicochemical. The conditions noted are these: aqueous solution, pH 7.4; read-out: Stability. An outline of the steps:
as §2

Data set [6] has as its system Trypanosoma cruzi. Nature of the data set: Antitrypanosomal activity against Trypanosoma cruzi CL Brener infected in BALB/c mouse assessed as decrease in plasmodial antibodies at 214 umol/kg/day, po for 14 days administered in cholesterol/surfactant/phosphate buffer measured on day 60 by ELISA. The class given is functional, organism-based. Conditions: in the assay text read “anti-Trypanosoma cruzi antibodies” for “plasmodial antibodies”. An outline of the steps:
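Infected male BALB/c mice (n = 7/group) were dosed orally for 14 days from day 6 post-infection in cholesterol/surfactant/phosphate buffer pH 7.4 microemulsion; the control group received vehicle. Anti-T. cruzi antibodies were measured by ELISA (each serum tested twice) at days 30 and 60 post-infection and compared with untreated animals and a healthy-animal cutoff.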

Data set [7] deals with Salmonella typhimurium. Nature of the data set: Mutagenic activity in Salmonella typhimurium TA1537 at 3.09 to 250 ug/plate by Ames test in presence of mouse liver S9 fraction. The class given is toxicity, organism-based. The conditions noted are these: salmonella enterica subsp. enterica serovar typhimurium. An outline of the steps: (§3)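 Plate-incorporation Ames test on minimal glucose agar with 500 μL Aroclor-treated mouse liver S9 added. DMSO solutions were tested at five consecutive 3-fold dilutions from the highest non-toxic dose, in triplicate, with a DMSO negative control. Revertants were counted manually; a compound was scored mutagenic when revertants were at least twice the negative control for two or more consecutive doses.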

Data set [8] concerns Trypanosoma cruzi. Nature of the data set: Antitrypanosomal activity against Trypanosoma cruzi CL Brener infected in BALB/c mouse assessed as peak of maximum parasitemia at 107 umol/kg/day, po for 14 days administered in cholesterol/surfactant/phosphate buffer measured up to 60 days relative to control. In kind it is functional. An outline of the steps:
(§4)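 Male BALB/c mice (30 days old, 25–30 g, SPF) were infected i.p. with 10³ blood trypomastigotes, n = 7/group. Daily oral gavage in a microemulsion (cholesterol oil phase, phosphatidylcholine/sodium oleate/polyoxyl-40 hydrogenated castor oil surfactant, phosphate buffer pH 7.4) ran for 14 days from day 6; vehicle controls were included. Parasitemia was read weekly in tail-vein blood by hemocytometer for 60 days, with survival recorded.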

The subject of data set [9] is Salmonella typhimurium. Nature of the data set: Mutagenic activity in Salmonella typhimurium TA98 at 5 to 400 ug/plate by Ames test. The class given is toxicity, organism-based. The conditions noted are these: salmonella enterica subsp. enterica serovar typhimurium. An outline of the steps: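 Ames plate-incorporation assay with S. typhimurium TA98 in Vogel-Bonner E minimal glucose agar. Toxicity toward the bacteria was checked first. DMSO solutions were run in triplicate at five consecutive third-dilutions, starting at the highest non-toxic dose. Positive controls were 4-nitro-o-phenylenediamine (20.0 μg/plate) and 2-aminofluorene (10.0 μg/plate); DMSO was the negative control. Revertants were counted manually. A compound was called mutagenic when revertants were at least twice the negative control at two or more consecutive doses.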

Data set [10] deals with Trypanosoma cruzi. Nature of the data set: Antitrypanosomal activity against Trypanosoma cruzi CL Brener infected in BALB/c mouse assessed as peak of maximum parasitemia at 214 umol/kg/day, po for 14 days administered in cholesterol/surfactant/phosphate buffer measured up to 60 days relative to control. In kind it is functional. An outline of the steps:
as §4

For data set [11], the system named is Salmonella typhimurium. Nature of the data set: Mutagenic activity in Salmonella typhimurium TA1535 at 3.09 to 250 ug/plate by Ames test in presence of mouse liver S9 fraction. In kind it is toxicity, organism-based. The conditions noted are these: salmonella enterica subsp. enterica serovar typhimurium. An outline of the steps: as §3
The test system of data set [12] is Trypanosoma cruzi. Nature of the data set: Antitrypanosomal activity against Trypanosoma cruzi CL Brener infected in BALB/c mouse assessed as mouse survival at 107 umol/kg/day, po for 14 days administered in cholesterol/surfactant/phosphate buffer measured up to 60 days relative to control. The class given is functional. An outline of the steps: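 Infected male BALB/c mice (30 days old, 25–30 g) were gavaged daily from day 6 postinfection for 14 days. Vehicle was a microemulsion of 10% cholesterol, 10% surfactant (soya phosphatidylcholine/sodium oleate/polyoxyl-40 hydrogenated castor oil) and 80% phosphate buffer pH 7.4. n = 7/group, with vehicle controls. Tail-vein parasitemia was taken weekly for 60 days and mortality recorded.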

A short description of data set [13]: Stability of the compound in aqueous solution assessed as compound remaining at 1 mM at 37 degC after 1 hr by TLC analysis in presence of rat liver cytosolic fraction. The class given is ADME. The conditions noted are these: cytosol, 1000 µM. An outline of the steps: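 Rat liver cytosolic (100 000g supernatant) and microsomal (100 000g pellet, washed and resuspended in Tris·HCl) fractions, fresh or stored at −80 °C; protein measured by BCA. Compound incubated with the fraction 1 h at 37 °C and analysed by TLC of extracts.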

The nature of data set [14]: Selectivity index, ratio of IC50 for African green monkey Vero cells to IC50 for Trypanosoma cruzi Sylvio X-10 amastigotes. The class given is toxicity, cell-based. The conditions noted are these: read-out: Ratio IC50. An outline of the steps: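 VERO cytotoxicity: cells exposed 48 h at 37 °C, 5% CO2 to serial dilutions from a maximum of 2000 μM (DMSO stocks; DMSO <0.1% control); growth inhibition read by MTT at 570 nm. Amastigote IC50: Sylvio X-10-infected VERO cells, five doses, infected cells counted among 300 (Giemsa), quadruplicate, three experiments, sigmoidal fit. SI = IC50 VERO / IC50 amastigote.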

For data set [15], the system named is Salmonella typhimurium. Nature of the data set: Mutagenic activity in Salmonella typhimurium TA100 at 0.003 to 0.2 ug/plate by Ames test in presence of mouse liver S9 fraction. In kind it is toxicity, organism-based. The conditions noted are these: salmonella enterica subsp. enterica serovar typhimurium. An outline of the steps:
as §3

Another data set concerns Mus musculus. Nature of the data set: Toxicity in BALB/c mouse assessed as mortality at 100 mg/kg/day, po for 14 days. The class given is organism-based. Also noted: route oral. The conditions noted are these: in vivo, 336 h. An outline of the steps:
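Uninfected female BALB/c mice (n = 2/group) received intragastric gavage daily for 14 days in saline/Tween 80 (4:1). They were weighed and monitored daily, then sacrificed for macroscopic necropsy of organs.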

The source made the active and inactive calls.

For `Br.C=CCn1c(-c2ccc(Cl)cc2)cs\c1=N/N=C/C=C/c1ccco1.O`, the Activity result in the data set on Salmonella typhimurium [1], in the data set with Salmonella typhimurium [3], in the data set on Salmonella typhimurium [7], in the data set with Salmonella typhimurium [9], in the data set on Salmonella typhimurium [11] and with Salmonella typhimurium [15] was “Non-toxic” each time. Further, in the data set with Mus musculus, the Activity result is given as “Non-toxic”. For the same compound, the remaining at 1 h, 1000 µM in data set [2] and in data set [5] was > 95% in each case. In addition, the IC50 with Trypanosoma cruzi [4] is < 250 nM. For the same compound, in the data set on Trypanosoma cruzi [6], the result was Active. Further, the Time with Trypanosoma cruzi [8] and in the data set with Trypanosoma cruzi [10] was 35 days each time. Also, the survival at 107 µmol/kg in the data set with Trypanosoma cruzi [12] was determined as 100%. Besides, in data set [13], the Stability entry was “Stable”. For the same compound, the selectivity ratio in data set [14] is > 1000.
